In brackets after ≈: the same amount, converted by molar mass.
Key:
Staphylococcus aureus [1] = test: Antimicrobial activity against methicillin-susceptible Staphylococcus aureus 29213 infected in BALB/cAnNCr mouse assessed as decrease in bacterial density in lungs at 1 to 25 mg/kg, sc administered as 1 to 5 times/day after 24 hrs […] relative to control; assay type: functional; settings: route subcutaneous
Method in brief: (§1)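 Female BALB/cAnNCr mice (7–9 weeks) were made neutropenic with cyclophosphamide i.p. at 250 mg/kg on day −4 and 100 mg/kg on day −1. Under isoflurane, mice received an oral inoculum in 3% mucin/saline, with nostrils blocked until aspiration. Drug (1–25 mg/kg s.c., once to five times daily, water vehicle) or sham started 6 h post-inoculation. Lungs were harvested at 24 h, homogenized and plated on blood and Columbia agar at 35°C. Mean log10 CFU/ml was compared with the 0-h untreated baseline; 5 mice per group.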

Staphylococcus aureus [2] = test: Antimicrobial activity against methicillin-susceptible Staphylococcus aureus 25923 infected in BALB/cAnNCr mouse assessed as decrease in bacterial density in lungs at 1 to 25 mg/kg, sc administered as 1 to 5 times/day after 24 hrs […] relative to control; assay type: functional; settings: dose mg/kg 1-5; route subcutaneous
Method in brief: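 Neutropenic mice given oral S. aureus inoculum (10^7 CFU/ml in 3% mucin). s.c. dosing of 1–25 mg/kg, once to five times daily, began 6 h post-infection and ran 24 h, five mice per group, with sham-treated controls. Lung homogenates were plated on blood and Columbia agar at 35°C up to 48 h. Log10 CFU/ml at 24 h was compared with untreated controls.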

[3] = fT>MIC required for stasis inhibition of community acquired methicillin-resistant Staphylococcus aureus 144 infection in neutropenic BALB/cAnNCr mouse; assay type: functional
Method in brief: (§2)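 Same neutropenic murine pneumonia model, with 24-h lung log10 CFU change (5 mice per group; 1–25 mg/kg s.c., 1–5 times daily). […] ED50, ED80 and stasis exposures were taken from a sigmoid Emax fit for each isolate.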

[4] = fT>MIC required for stasis inhibition of hospital acquired methicillin-resistant Staphylococcus aureus 56 infection in neutropenic BALB/cAnNCr mouse; assay type: functional; method in brief: as §2
[5] = fT>MIC required for 50% inhibition of hospital acquired Staphylococcus aureus 149 infection in neutropenic BALB/cAnNCr mouse; assay type: functional
[6] = fT>MIC required for 50% inhibition of methicillin-susceptible Staphylococcus aureus 25923 infection in neutropenic BALB/cAnNCr mouse; assay type: functional
[7] = fT>MIC required for 80% inhibition of community acquired methicillin-resistant Staphylococcus aureus 144 infection in neutropenic BALB/cAnNCr mouse; assay type: functional; method in brief: as §2
[8] = fT>MIC required for 80% inhibition of methicillin-susceptible Staphylococcus aureus […] infection in neutropenic BALB/cAnNCr mouse; assay type: functional
[9] = fCmax/MIC in neutropenic BALB/cAnNCr mouse plasma infected with Staphylococcus aureus at 1 to 25 mg/kg, sc administered 1 to 5 times/day after 24 hrs by HPLC; assay type: functional; settings: route subcutaneous
Method in brief: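 Exposure indices used free plasma drug, correcting with 19% mouse protein binding supplied by the sponsor. The regimens were s.c. 1–25 mg/kg given 1–5 times daily for 24 h to neutropenic mice with S. aureus pneumonia. MICs were determined in triplicate by CLSI broth microdilution. PK came from the single-dose HPLC study.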

[10] = Elimination clearance in neutropenic BALB/cAnNCr mouse infected with Staphylococcus aureus at 2.5 mg/kg, sc administered as single dose after 6 hrs of infection; assay type: ADME, organism-based; parameters: dose 2.5 mg/kg, route subcutaneous; settings: in vivo
Method in brief: (§3)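 Female BALB/cAnNCr mice (7-9 weeks, 15-22 g) made neutropenic with cyclophosphamide, 250 mg/kg i.p. on day -4 and 100 mg/kg i.p. on day -1. Infected by oral aspiration of HA-MRSA 56 (10^7 CFU/ml in 3% mucin/saline). Single s.c. dose in sterile water given 6 h post-challenge. Plasma (EDTA, citric acid-stabilized) taken at 0.25-4 h, six mice per time point. Assayed by validated HPLC (LOQ 0.01 µg/ml); one-compartment analysis.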

[11] = Elimination half life in neutropenic BALB/cAnNCr mouse infected with Staphylococcus aureus at 25 mg/kg, sc administered as single dose after 6 hrs of infection; assay type: ADME, organism-based; parameters: dose 25 mg/kg, route subcutaneous; settings: in vivo
Method in brief: (§4)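 Neutropenic female mice (cyclophosphamide i.p. 250 mg/kg day −4, 100 mg/kg day −1) with HA-MRSA 56 pneumonia (oral inoculum, 10^7 CFU/ml in 3% mucin). Single s.c. dose in sterile water. Plasma by intracardiac puncture at 0.25–4 h, six mice per time point, stabilized with citric acid. Assayed by validated HPLC (LOQ 0.01 µg/ml). Parameters from one-compartment analysis.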

Mus musculus = test: Volume of distribution in neutropenic BALB/cAnNCr mouse infected with Staphylococcus aureus at 1 mg/kg, sc administered as single dose after 6 hrs of infection; assay type: ADME, organism-based; parameters: dose 1 mg/kg, route subcutaneous; settings: in vivo; method in brief: as §4
[12] = Tmax in neutropenic BALB/cAnNCr mouse infected with Staphylococcus aureus at 2.5 mg/kg, sc administered as single dose after 6 hrs of infection; assay type: ADME, organism-based; parameters: dose 2.5 mg/kg, route subcutaneous; settings: in vivo; method in brief: as §3
Staphylococcus aureus [13] = test: Antimicrobial activity against hospital acquired methicillin-resistant Staphylococcus aureus 149 by broth microdilution method; assay type: functional
Method in brief: (§5)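 Broth microdilution run in triplicate following CLSI guidelines. Isolates were stored at –80°C in double-strength skim milk and subcultured twice on Trypticase soy agar with 5% sheep blood before testing.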

Staphylococcus aureus [14] = test: Antimicrobial activity against community acquired methicillin-resistant Staphylococcus aureus 144 by broth microdilution method; assay type: functional; method in brief: as §5
Staphylococcus aureus [15] = test: Antimicrobial activity against hospital acquired methicillin-resistant Staphylococcus aureus 149 infected in BALB/cAnNCr mouse assessed as decrease in bacterial density in lungs at 1 to 25 mg/kg, sc administered as 1 to 5 times/day after 24 hrs […] relative to control; assay type: functional; settings: route subcutaneous; method in brief: as §1
Staphylococcus aureus [16] = test: Antimicrobial activity against community acquired methicillin-resistant Staphylococcus aureus 147 infected in BALB/cAnNCr mouse assessed as decrease in bacterial density in lungs at 1 to 25 mg/kg, sc administered as 1 to 5 times/day after 24 hrs […] relative to control; assay type: functional; settings: route subcutaneous; method in brief: as §1

With `Nc1nc(/C(=N/O)C(=O)N[C@@H]2C(=O)N3C(C(=O)O)=C(/C=C4\CCN([C@@H]5CCNC5)C4=O)CS[C@H]23)ns1` [CEFTOBIPROLE] the log10cfu (Staphylococcus aureus [1]) was 3.9, the log10cfu (Staphylococcus aureus [2]) was 4.2 and the “fT>MIC” value [3] was 13.6%. For the same compound, the “fT>MIC” value [4] was 13.1%, the “fT>MIC” value [5] was 8.6% and the “fT>MIC” value [6] was 8.1%. The “fT>MIC” value [7] was 14.3%, the “fT>MIC” value [8] was 19.5% and the fCmax/MIC [9] was 1. It also gave a CL/F [10] of 16.2 mL/min/kg, a half-life [11] of 24 min and a Vd (Mus musculus) of 0.19 L/kg. It also gave a Tmax [12] of 24.6 min, an MIC (Staphylococcus aureus [13]) of 1 µg/mL (≈ 1.87 µM) and an MIC (Staphylococcus aureus [14]) of 1 µg/mL (≈ 1.87 µM). It also gave a log10cfu (Staphylococcus aureus [15]) of 4.1 and a log10cfu (Staphylococcus aureus [16]) of 3.2.

Source: ChEMBL document CHEMBL1275429, “Pharmacodynamic characterization of ceftobiprole in experimental pneumonia caused by phenotypically diverse Staphylococcus aureus strains” (Antimicrob Agents Chemother, 2008)
